# Compound activity: PubChem, Broad Institute
# CFTR F508del cor = correctors of CFTR F508del function in bronchial epithelial cells; CFBE cells, YFP halide quenching; stimulated with forskolin plus potentiator P3; % fluorescence drop versus neutral controls; AID 720511; 0.36% of 350,000 active; activity (quench increase), % at 7.58 µM;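 active = mean added fluorescence quench of at least 8% versus neutral control, with both replicates also reaching 8%; inconclusive = only one of the mean or replicate conditions met; inactive = mean below 8% and not both replicates reaching 8%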;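 also: cells transiently co-express mutant CFTR-F508del with the halide-sensitive YFP; corrector assay measuring rescue of mutant channel to the surface after 24 h compound exposure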
# GSIS activator = GLuc luminescence reporter in INS-1E cells, primary screen for activators of glucose-dependent secretion of insulin. INS-1E GLuc reporter insulin secretion, 2-3 h. activation, % at 16.6 µM. 0.61% of 370,000 active. AID 743287;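 active = lowest replicate activation of at least 40%, so every replicate reaches that level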
# miR122 inh = inhibitors of miR-122 in Huh7 cells; Huh7 miR-122 Renilla luciferase sensor, 48 h; neutral wells = 0, positive control = 100; 0.3% of 340,000 active; activation (reporter increase), % at 12.5 µM;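 active = mean replicate activation score at least 90 and every replicate individually at or above 90; inconclusive = only one of the two criteria met; inactive = neither criterion met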;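 also: higher luciferase means less miR-122 activity so hits act as miR-122 inhibitors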
# HIV Env fusion = blocks HIV Env-driven cell-cell fusion; inhibition, % at 12.3 µM; 1.1% of 360,000 active; AID 651610; HeLa-JRFL Env/CEM21 cell fusion, luciferase;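 active = mean replicate inhibition score of at least 50 and every replicate individually at or above 50; inconclusive = only one of the two criteria met; inactive = mean below 50 and not all replicates reaching 50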
# Ecoli rRNA inh = inhibitors of bacterial rRNA selective over humanized ribosomes; E. coli WT GFP vs humanized-ribosome RFP mutants, fluorescence, 24 h; stronger effect = lower value; DMSO median 0, no signal -100; 1.6% of 350,000 active; GFP signal change (wild-type ribosome), % (test concentration not listed); AID 720706;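 active = significant combined selectivity score with lowered wild-type GFP, culture density cut under 30%, mutant RFP and density less affected; inactive = any of these conditions unmet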
# Cneo AK release = Cryptococcus neoformans lysis via adenylate kinase release; AID 651654; C. neoformans lysis, adenylate kinase release luminescence, 4 h; normalised: neutral wells 0, clomiphene wells 100; lysis activity, % at 15 µM; 0.2% of 360,000 active;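 active = mean lysis activity across replicates of at least 80%, whatever share of replicates individually reach that level; inactive = mean lysis activity below 80%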
#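 Test system: log-phase Cryptococcus neoformans yeast cells. Input: 5 × 10^6 yeast cells/mL. Medium: fresh YPD growth medium. Doses: single dose. Incubation: static 4 h at 37 °C with compound, 1 h detection. Measured by: luminescent adenylate kinase detection reagent. Read-out: signal increase indicating cell lysis. Benchmarks: Clomiphene.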
# Numbers stand for hits; - = inactive; ? = inconclusive; . = no result given; [ ] = another dose, or the depositor's remark. A selection: hits, their analogues and other compounds. The true share with any hit is near 3.1%.
SMILES,CFTR F508del cor,GSIS activator,miR122 inh,HIV Env fusion,Ecoli rRNA inh,Cneo AK release
O=C(Nc1ccccc1Cl)c1ccccc1CC(O)(c1ccccc1)c1ccccc1,-,-,.,93,-,.
C[C@H]1c2cccc(O)c2C(O)=C2C(=O)[C@]3(O)C(O)=C(C(N)=O)C(=O)[C@@H](N(C)C)[C@@H]3[C@@H](O)[C@@H]21,.,.,-,.,.,-
Cc1ccc(S(=O)(=O)Nc2ccc3c(c2)CC(=O)N([C@H](C)CO)C[C@@H](C)[C@@H](CN(C)S(=O)(=O)c2ccccc2)O3)cc1,-,-,-,-,-,-
COc1ccc(CCNC(=O)c2ccc(-c3ccc([N+](=O)[O-])cc3Cl)o2)cc1,-,-,-,.,-23,-
CC(=O)NC(c1ccco1)c1ccc2cccnc2c1O (centres undefined),.,-,.,.,-,-
O=C(/C=C/c1ccccc1Cl)N(Cc1cccs1)C1CCS(=O)(=O)C1 (centres undefined),-,-,-,-,-35,-
Cc1ccc(-c2csc3ncn(CC#N)c(=O)c23)cc1C,10.4,-,-,-,-,-
COc1ccc(CCNC(=O)C(C)Sc2ccc(C)cc2)cc1OC (centres undefined),.,53,.,-,.,.
CCC(=O)N1[C@H](CO)[C@@H]2c3ccccc3N(C(=O)Nc3cccc(Cl)c3)C[C@@H]21,-,-,-,.,-,-
O=C(C[C@@H]1C=C[C@@H](NC(=O)c2cccc(F)c2)[C@H](CO)O1)NCc1ccc(Oc2ccccc2)cc1,-,-,.,-,-,-
CC(=O)Nc1ccc(C(=O)Nc2ccc(S(=O)(=O)N3CCCCC3)cc2)cc1,-,-,.,-,-,-
COc1ccc(NC(=O)NCCN2CCc3ccccc3C2)cc1,.,-,-,.,.,-
Cc1cccc(C(=O)NNC(=O)c2c(O)c3ccccc3n(C)c2=O)c1,-,-,-,-,-,-
CC(C)c1cn([C@H]2C[C@@H]3O[C@H](CO)CC[C@@H]3O[C@@H]2CCc2ccc(-c3ccccc3)cc2)nn1,-,.,.,.,.,.
O=C(CCN1C(=O)S/C(=C\c2ccc(Cl)cc2)C1=O)Nc1ccc(C(=O)O)cc1,-,-,.,-,-,-
Cc1ccc(S(=O)(=O)Nc2ccc3c(c2)C(=O)N([C@@H](C)CO)C[C@@H](C)[C@H](CN(C)CC2CCCCC2)O3)cc1,-,-,-,-,-,-
COc1ccc(NC(=O)Nc2ccc3c(c2)C(=O)N([C@H](C)CO)C[C@H](C)[C@@H](CN(C)S(=O)(=O)c2ccc(Cl)cc2)O3)cc1,-,-,-,-,-,-
CC(C)(C)C(=O)N1CCN(c2ccc([N+](=O)[O-])c(NCC3CCCO3)c2)CC1 (centres undefined),.,-,-,-,-37.6,-
C[C@H](CO)N1C[C@H](C)[C@H](CN(C)S(=O)(=O)c2ccc(Cl)cc2)Oc2ccc(NC(=O)Cc3ccccc3)cc2CC1=O,-,-,-,.,-,-
COC(=O)CC1(c2ccc(OC)cc2)C(=O)c2ccccc2C1=O,-,-,.,-,-26,-
CC(C)CC#Cc1ccc2c(c1)O[C@@H](CN(C)Cc1ccccn1)[C@H](C)CN([C@H](C)CO)S2(=O)=O,.,-,-,91[16.7 µM],-23,-
CCC(=O)N1[C@@H](CO)[C@@H](c2ccc(-c3cccnc3)cc2)[C@@H]1CN(CC)C(C)=O,-,-,-,.,-,-
O=C(Cc1ccccn1)N[C@H]1CC[C@@H](CCNC(=O)c2cc(Cl)cc(Cl)c2)O[C@@H]1CO,-,-,-,-,-,-
COc1ccc(NC(=O)Nc2ccc3c(c2)C(=O)N([C@H](C)CO)C[C@H](C)[C@H](CN(C)C(=O)Nc2ccc(C(F)(F)F)cc2)O3)cc1,-,-,-,.,-,-
O=C(CSc1nc(-c2ccccc2)c(-c2ccccc2)[nH]1)NCc1ccco1,.,-,-,70,.,.
SMILES,CFTR F508del cor,GSIS activator,miR122 inh,HIV Env fusion,Ecoli rRNA inh,Cneo AK release
CN(C)C(=O)c1cccc(-c2ccc([C@H]3[C@@H](CO)N4CCCCN(S(C)(=O)=O)C[C@H]34)cc2)c1,-,-,-,.,-,-
CC(=O)N1[C@H](CO)[C@H](c2ccc(-c3ccccc3)cc2)[C@@H]1CNC(=O)C1CC1,-,-,-,.,-,105
COc1ccc(-c2cn3cc(C(=O)NN)ccc3n2)cc1,-,-,.,-,-,.
CN(Cc1ccc(OC(F)F)cc1)C(=O)c1ccccc1Sc1ccccc1C#N,-,-,.,56,-,-
COc1ccc(C(=O)c2c(N)sc3c2CCN(C(=O)OC(C)(C)C)C3)cc1,-,.,-,-,.,-
CCOc1ccc(NS(=O)(=O)c2ccc(OCC)c3ncccc23)cc1,.,.,139.3,-,.,-
CC(C)CNC(=S)NNC(=O)CC(C)O (centres undefined),-,-,.,-,-,.
Cc1ccc(S(=O)(=O)Nc2ccc3c(c2)CC(=O)N([C@@H](C)CO)C[C@H](C)[C@H](CN(C)S(=O)(=O)c2ccccc2)O3)cc1,-,-,-,67[16.7 µM],-,-
CN1C(=O)c2cc(NC(=O)c3cnccn3)ccc2OC[C@H]2O[C@@H](CC(=O)NCC3CC3)CC[C@H]21,.,-,.,.,-,.
Cc1nc2c(OCc3ccc(C(F)(F)F)cc3)cccn2c1N(C)C(=O)CCC1CCCC1,-,-,-,61,-,-
COc1ccccc1-c1ccc2c(c1)C(C)(Cc1cccc(F)c1)C(=O)N2 (centres undefined),-,-,-,73.2,-,-
CCn1c(SCC(=O)Nc2cc(C)on2)nc2sc3c(c2c1=O)CCCC3,-,-,-,.,-,-
CC1CCc2sc3ncnc(N4CCOCC4)c3c2C1 (centres undefined),.,.,-,.,.,.
CC(=O)N1[C@H](CNC(=O)C2CC2)[C@@H](c2ccc(-c3ccccc3)cc2)[C@@H]1CO,-,-,200[16.7 µM],.,-,-
Cc1cccc(Cn2cnc3c(nnn3Cc3ccc(Cl)cc3)c2=O)c1,.,-,-,59.7,.,-
CCCC(=O)N1CCN(c2nc3ccccc3s2)CC1,-,-,-,-,-,-
O=C(O)c1cccc2cccc(-c3c4ccc(=O)c(O)c-4oc4c(O)c(O)ccc34)c12,-,.,.,-,-22,.
C=CCN=C1NN=C(c2cc(C)n(CCOC)c2C)CS1,.,-,.,75,-,.
CNC[C@@H]1OCCCC[C@H](C)Oc2ccc(NC(=O)Nc3ccc(F)cc3)cc2C(=O)N([C@@H](C)CO)C[C@@H]1C,-,-,-,-,-,-
C=CCn1c(COc2ccc(Cl)cc2)nnc1SCc1ccc(C#N)cc1,.,-,-,58,.,-
